pPAFAH inh: pPAFAH (human) enzyme inhibition | Q13093 | recombinant pPAFAH, FP-rhodamine probe fluorescence polarization | inhibition, % at 3.39 µM | 330,000 compounds, 1.5% hits;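 active means inhibition above the mean inhibition across the screen plus 3 SD, cut at about 25% in these data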;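 further: inhibitors block binding of the rhodamine activity-based probe so polarization drops; 0% = enzyme with DMSO and 100% = wells lacking pPAFAH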
PAFAH1B2 FP inh: blocks human PAF acetylhydrolase 1b catalytic subunit 2 | P68402 | inhibition, % at 3.39 µM | recombinant PAFAH1B2, FP-rhodamine activity probe, fluorescence polarization | 340,000 compounds, 1.2% hits | AID 492953;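 active means inhibition above the mean of all tested compounds plus 3 SD, cut at about 24% in these data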;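 further: 0% = enzyme with DMSO and 100% = wells lacking PAFAH1B2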
Target sequence (P68402 whole entry, looked up): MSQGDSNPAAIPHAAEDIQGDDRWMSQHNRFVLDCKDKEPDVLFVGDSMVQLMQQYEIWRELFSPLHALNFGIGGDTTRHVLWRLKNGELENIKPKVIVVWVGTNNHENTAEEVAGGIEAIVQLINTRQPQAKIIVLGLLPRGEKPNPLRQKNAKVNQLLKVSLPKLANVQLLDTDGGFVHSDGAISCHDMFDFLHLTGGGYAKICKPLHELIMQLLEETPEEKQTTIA
ABHD4 inh: ABHD4 (mouse) inhibition, primary FP screen; Q8VD66; purified mABHD4, FP-Rh probe fluorescence polarization; inhibition, % at 8.92 µM; 370,000 compounds, 0.54% hits;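 active means inhibition exceeding the mean over every tested compound plus 3 SD, cut at about 30% in these data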;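 further: 0% = plate median of compound wells and 100% = S159A mutant with DMSO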
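Assay system: Wild-type mouse ABHD4 protein | Medium: HEPES pH 7.0 buffer, 150 mM NaCl, 0.01% Pluronic F-127 | Incubation: Enzyme–compound pre-incubation 45 min, then probe 60 min, both 25 °C | Technique: Fluorescence polarization with parallel and perpendicular emission, 525/598 nm | Evaluation: % inhibition of FP-Rh probe binding versus controls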
HTRA1 inh: HTRA1 (human) protease inhibition; Q92743; recombinant HTRA1, FP-rhodamine activity-based probe, fluorescence polarization; inhibition, % at 5.96 µM; 340,000 compounds, 0.5% hits; AID 504803; in the data active means inhibition above about 36%;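 further: 0% = enzyme with DMSO and 100% = wells lacking enzyme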
PAFAH2 FP inh: inhibitors of human PAFAH2 | Q99487 | recombinant PAFAH2, FP-rhodamine activity probe, fluorescence polarization | inhibition, % at 3.39 µM | 340,000 compounds, 0.99% hits | AID 492956;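 active means inhibition above the mean over all tested compounds plus 3 SD, cut at about 30% in these data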;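 further: inhibitors block probe labeling of enzyme so polarization drops; 0% = enzyme with DMSO and 100% = wells lacking PAFAH2 protein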
PAFAH1B3 inh: blocks human PAF acetylhydrolase 1B catalytic subunit 3; Q15102; recombinant PAFAH1B3, FP-rhodamine probe, fluorescence polarization; 340,000 compounds, 0.28% hits; inhibition, % at 3.39 µM;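 active means inhibition above the screen-wide average of all tested compounds plus 3 SD, cut at about 25% in these data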;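 further: 0% = enzyme with DMSO only and 100% = wells lacking PAFAH1B3 protein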
Target sequence (Q15102 whole entry, looked up): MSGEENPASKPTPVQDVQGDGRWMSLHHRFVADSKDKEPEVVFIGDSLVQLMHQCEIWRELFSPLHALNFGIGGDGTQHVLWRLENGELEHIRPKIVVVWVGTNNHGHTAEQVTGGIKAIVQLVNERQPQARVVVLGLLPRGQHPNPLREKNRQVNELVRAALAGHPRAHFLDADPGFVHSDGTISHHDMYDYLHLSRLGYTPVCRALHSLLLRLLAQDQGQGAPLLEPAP
pPAFAH FP conf: confirmation of human plasma PAF acetylhydrolase (pPAFAH) inhibitors; inhibition, % at 3.39 µM; 2,300 compounds, 72% hits; recombinant pPAFAH, FP-Rh probe fluorescence polarization; shares compounds with pPAFAH inh;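 active means mean inhibition of the triplicate above the hit cutoff set for the earlier primary screen, cut at about 25% in these data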;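 further: 0% = enzyme with DMSO and 100% = wells lacking pPAFAH enzyme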
HTRA1 inh conf: HTRA1 (human) inhibition, confirmation | shares compounds with HTRA1 inh | 1,600 compounds, 66% hits | recombinant HTRA1, FP-rhodamine activity-based probe, fluorescence polarization | inhibition, % at 5.96 µM;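 active means mean inhibition over three repeats above a set limit taken from the earlier primary screen, cut at about 37% in these data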;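 further: 0% = HTRA1 with DMSO and 100% = wells lacking HTRA1; inhibitors block probe binding so polarization drops and inhibition rises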
mABHD4 conf: ABHD4 (mouse) inhibition, FP confirmation; shares compounds with ABHD4 inh; purified mABHD4, FP-Rh probe fluorescence polarization; inhibition, % at 8.92 µM; 1,800 compounds, 55% hits;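 active means mean inhibition across replicates above the hit cutoff set in the primary screen, cut at about 30% in these data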;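 further: 0% = wild-type ABHD4 with DMSO and 100% = catalytically dead S159A mutant with DMSO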
* = called active by the depositor; . = no result shown. Only some compounds are listed: those with a hit (about 2.8% of all), similar ones and a draw of the others.

SMILES | pPAFAH inh | PAFAH1B2 FP inh | ABHD4 inh | HTRA1 inh | PAFAH2 FP inh | PAFAH1B3 inh | pPAFAH FP conf | HTRA1 inh conf | mABHD4 conf
COC(=O)C[C@@H]1CC[C@@H]2[C@@H](COc3ccc(NC(=O)c4ccc(F)cc4)cc3C(=O)N2C)O1 | . | . | 8 | . | . | . | . | . | .
O=C(N/N=C/c1ccc(O)c(O)c1O)/C(=C/c1ccc([N+](=O)[O-])cc1)NC(=O)c1ccccc1 | 38* | 8 | 57* | 63* | 11 | 16 | 47* | . | 67*
CCOc1ccccc1C1C(C#N)=C(N)Oc2cc(N)ccc21 (stereo unspecified) | 41* | 4 | 31* | 9 | 3 | 10 | 3 | . | -1
Cc1noc(C)c1COc1ccc(CC(=O)NC2CCCCCC2)cc1 | 3 | -1 | 4 | -2 | 2 | 3 | . | . | .
COc1cc(CNc2ccc(O)cc2)cc(Br)c1OCc1ccccc1 | 35* | 8 | 52* | 57* | 10 | 5 | 13 | 16 | 12
O=C(N/N=C\c1c(O)ccc2ccccc12)c1cncc(Br)c1 | 41* | 7 | 34* | 53* | 3 | 20 | 58* | 50* | 25
O=C(Nc1ccc(F)c(Cl)c1)NC1CC1 | 7 | 8 | -13 | 4 | 6 | 2 | . | . | .
Cc1c2ccccc2nc2c(F)c(NCCO)c(F)c(F)c12 | 37* | 14 | 58* | 67* | 25 | 19 | 14 | 28 | 52*
O=C(NCCc1c[nH]c2ccccc12)OCc1cn(Cc2ccc(F)c(F)c2)nn1 | . | . | -3 | . | . | . | . | . | .
COc1ccc(-c2csc(Nc3ccc(S(=O)(=O)Nc4cc(C)on4)cc3)n2)cc1C | 40* | 14 | 34* | -43 | 37* | 10 | 62* | . | 29
COc1cccc(/C=N/Nc2cc(Cl)nc(C)n2)c1O | -3 | 3 | 2 | 19 | 1 | 18 | . | . | .
O=C(O)c1cc(O)c2c(c1)C(=O)c1cc(O)cc(O)c1C2=O | 35* | 16 | 61* | 15 | 13 | 17 | 24 | . | 42*
CC(C)(C)[C@H](NC(=O)c1cc(Cl)cc(Cl)c1)C(=O)N1CCC[C@H]1C(=O)N[C@H](C#N)CC(=O)O | . | . | 3 | . | . | . | . | . | .
CN1C[C@]2(C=C3CCCCC3n3c(=O)n(-c4ccccc4)c(=O)n32)N(C(=O)OCc2ccccc2)C1=NC(=O)c1ccccc1 (stereo partly specified) | . | . | 4 | . | . | . | . | . | .
Cn1c(SCC(=O)Nc2ccc(S(=O)(=O)Nc3nccs3)cc2)nc2sc3c(c2c1=O)CCCC3 | . | . | -58 | . | . | . | . | . | .
Cc1cc(C)cc(-c2c(C(=O)c3ccccc3)[nH]c(N)c2C(=O)NCCc2c[nH]c3ccccc23)c1 | . | . | 29 | . | . | . | . | . | .
C=CCn1c(SCC(=O)c2ccc(O)c(O)c2)nnc1-c1cccc(C)c1 | 35* | 9 | 41* | 70* | 29 | 9 | 80* | 78* | 30*
CN1CCN(CC(=O)N2CCn3c4c(c5cc(C6CCCCC6)ccc53)CCCC42)CC1 (stereo unspecified) | 36* | 5 | . | 41* | -2 | 9 | 54* | 54* | .
CN=c1scc(-c2cccs2)n1/N=C/c1ccc(O)c(O)c1O | 51* | -2 | 56* | 82* | 12 | -4 | 65* | 73* | 74*
O=C(CSc1cc(Cl)ccc1Cl)N/N=C/c1ccc[nH]1 | . | . | 2 | . | . | . | . | . | .
COc1ccc(-c2sc3ccccc3c2-c2ccc(OCCN3CCCCC3)cc2)cc1 | 2 | -7 | 11 | -19 | 0 | 7 | . | . | .
CN1C2=N[C@@H](c3ccc4c(c3)OCO4)CC(=O)N2/C(=C\c2ccccc2)[C@H]1c1ccccc1 | . | . | -2 | . | . | . | . | . | .
CCCCC(=O)NC(c1cccs1)c1cc(Cl)c2cccnc2c1O (stereo unspecified) | 45* | 6 | 9 | 55* | 17 | 13 | 32* | 55* | .
CCOc1cc(OCC)cc(C(=O)O)c1 | 9 | 6 | 6 | 3 | 0 | 4 | . | . | .
COc1cccc(-c2ccc(CC[C@H]3O[C@H]4CC[C@@H](CO)O[C@H]4C[C@H]3NS(C)(=O)=O)cc2)c1 | . | . | -4 | . | . | . | . | . | .

Compound activity (PubChem)
